In ChEMBL document CHEMBL4145521, “Regioselective synthesis of 3,4-diaryl-5-unsubstituted isoxazoles, analogues of natural cytostatic combretastatin A4” (Eur J Med Chem, 2018):

How the values were obtained:
Paracentrotus lividus [1] = assay: Antimitotic activity against Paracentrotus lividus embryo assessed as embryo spinning after 15 mins to 20 hrs by light microscopy; format: functional
How it was run: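 Free-swimming blastulae from the same culture were used just after hatching (8–10 h post-fertilization). They were kept in filtered seawater at room temperature and exposed to 2-fold decreasing concentrations. Spinning at the well bottom instead of forward swimming was monitored from 15 min to 20 h under light microscopy. The effective threshold concentration was recorded from duplicates.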

Paracentrotus lividus [2] = assay: Antimitotic activity against Paracentrotus lividus embryo assessed as cleavage alteration measured at 2.5 hrs post fertilization by light microscopy; format: functional
How it was run: (§1)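 Sea urchin eggs were fertilized with diluted sperm and cultured at room temperature in filtered seawater with paddle agitation (60 rpm), at up to 2000 embryos/mL. The effective threshold concentration causing cleavage alteration, death before hatching or full mitotic arrest was scored in duplicate.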

Paracentrotus lividus [3] = assay: Antimitotic activity against Paracentrotus lividus embryo assessed as cleavage arrest measured at 5.5 hrs post fertilization by light microscopy; format: functional; how it was run: as §1
Paracentrotus lividus [4] = assay: Toxicity in Paracentrotus lividus embryo assessed as embryo death at 2 to 4 uM by light microscopy; format: organism-based; settings: in vivo
Paracentrotus lividus [5] = assay: Toxicity in Paracentrotus lividus embryo assessed as embryo destruction at 2 to 4 uM by light microscopy; format: organism-based; settings: in vivo

SMILES | EC (Paracentrotus lividus [1]) [µM] | EC (Paracentrotus lividus [2]) [µM] | EC (Paracentrotus lividus [3]) [µM] | Activity (Paracentrotus lividus [4]) | Activity (Paracentrotus lividus [5])
COc1ccc(-c2nocc2-c2ccc([N+](=O)[O-])cc2)cc1 | >4 | >4 | >4 |  | 
CCOC(=O)C1O[N+]([O-])=C(c2ccccc2)C1c1cc(OC)c2c(c1OC)OCO2 (centres undefined) | >4 | >4 | >4 |  | 
COc1ccc(-c2nocc2-c2cnn(C)c2)cc1 | >4 | >4 | >4 |  | 
COc1ccc(-c2noc(C(=O)O)c2-c2cccc(OC)c2)cc1 | >4 | >4 | >4 |  | 
COc1ccc(-c2noc(C(=O)O)c2-c2ccc(Cl)cc2)cc1 | >4 | >4 | >4 |  | 
CCOC(=O)C1O[N+]([O-])=C(c2ccc(OC)cc2)C1c1cc(OC)cc(OC)c1 (centres undefined) | >4 | >4 | >4 |  | 
COc1ccc(-c2nocc2-c2cccs2)cc1 | >4 | 0.5 | >4 |  | 
COc1cc(/C=C(/c2ccccc2)[N+](=O)[O-])c(OC)c2c1OCO2 | 1 | 2 | 4 | Toxic | Toxic
COc1ccc(-c2nocc2-c2ccc(Cl)cc2)cc1 | >4 | >4 | >4 |  | 
COc1ccc(-c2nocc2-c2cc(OC)cc(OC)c2)cc1 | >10 | 0.2 | 2 |  | 
CCOC(=O)C1O[N+]([O-])=C(c2ccc(OC)cc2)C1c1ccc([N+](=O)[O-])cc1 (centres undefined) | >4 | >4 | >4 |  | 
COc1cc(-c2conc2-c2ccccc2)cc(OC)c1OC | >4 | 4 | >4 |  | 
COc1ccc(/C(=C/c2cc(OC)c(OC)c(OC)c2)[N+](=O)[O-])cc1 | >4 | 1 | 4 | Toxic | Toxic
COc1ccc(/C(=C/c2cccs2)[N+](=O)[O-])cc1 | 2 | 0.2 | 2 | Toxic | Toxic
CCOC(=O)C1O[N+]([O-])=C(c2ccc(OC)cc2)C1c1cc(OC)c(OC)c(OC)c1 (centres undefined) | >4 | >4 | >4 |  | 
CCOC(=O)C1O[N+]([O-])=C(c2ccc(OC)cc2)C1c1cccc(OC)c1 (centres undefined) | >4 | 4 | >4 |  | 
COc1cc(-c2c(-c3ccccc3)noc2C(=O)O)c(OC)c2c1OCO2 | >4 | >4 | >4 |  | 
COc1ccc(/C=C\c2cc(OC)c(OC)c(OC)c2)cc1O [COMBRETASTATIN A4] | 0.05 | 0.002 | 0.01 |  | 
CCOC(=O)C1O[N+]([O-])=C(c2ccc(OC)cc2)C1c1ccc(Cl)cc1 (centres undefined) | >4 | >4 | >4 |  | 
COc1cc(-c2conc2-c2ccccc2)c(OC)c2c1OCO2 | >4 | 2 | >4 |  | 
COc1ccc(/C=C(/c2ccccc2)[N+](=O)[O-])cc1 | 4 | 2 | 4 |  | 
COc1ccc(-c2conc2-c2ccccc2)cc1 | 0.1 | 0.005 | 0.05 |  | 
COc1ccc(-c2noc(C(=O)O)c2-c2cc(OC)c(OC)c(OC)c2)cc1 | >5 | 0.2 | 2 |  | 
COc1ccc(/C(=C/c2cnn(C)c2)[N+](=O)[O-])cc1 | >4 | 2 | >4 |  | 
COc1ccc(-c2nocc2-c2cccc(OC)c2)cc1 | >10 | 0.52 | 4 |  | 
COc1ccc(-c2noc(C(=O)O)c2-c2cc(OC)cc(OC)c2)cc1 | >40 | 20 | >40 |  | 
